Source: ChEMBL document CHEMBL5058577, “EUbOPEN Chemogenomics Library 2 (Multiplex)” (2022)

Tested on: U2OS
Experiment: Multiplex assay against U2OS
Type: toxicity, cell-based
Conditions: human
How it was run: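 On a CQ1 microscope at 37°C and 5% CO2, live cells were imaged after compound addition. They had been stained at seeding with Hoechst33342, BioTracker Green Microtubule Cytoskeleton Dye, MitoTracker Red and Annexin V Alexa Fluor 680. CellPathfinder machine-learning gating assigned cells to Hoechst high-intensity objects or normal cells, normal cells to healthy, pyknosed or fragmented nuclei, and pyknosed cells to mitotic or apoptotic. Tubulin, mitochondrial-mass and membrane-permeability phenotypes are per cents of healthy-nucleus cells.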

[1] = 12 h, 1 µM, compound concentration 1 uM, replicate 1
[2] = 12 h, 1 µM, compound concentration 1 uM, replicate 2
[3] = 12 h, 10 µM, compound concentration 10 uM, replicate 1
[4] = 12 h, 10 µM, compound concentration 10 uM, replicate 2
[5] = 24 h, 1 µM, compound concentration 1 uM, replicate 1
[6] = 24 h, 1 µM, compound concentration 1 uM, replicate 2
[7] = 24 h, 10 µM, compound concentration 10 uM, replicate 1
[8] = 24 h, 10 µM, compound concentration 10 uM, replicate 2
[9] = 48 h, 1 µM, compound concentration 1 uM, replicate 1
[10] = 48 h, 1 µM, compound concentration 1 uM, replicate 2
[11] = 48 h, 10 µM, compound concentration 10 uM, replicate 1
[12] = 48 h, 10 µM, compound concentration 10 uM, replicate 2

Cc1ccc(OCC(O)C(C)NC(C)C)c2c1CCC2.Cl (stereo unspecified)
Population Apoptotic (%) [1]: 63%
Population Fragmented Nuclei (%) [1]: 19%
Population Healthy Nuclei (%) [1]: 66%
Population Hoechst High Intensity Objects (%) [1]: 2%
Population Membrane Permeable-Phenotype (%) [1]: 8%
Population Mitochondria Different-Phenotype (%) [1]: 3%
Population Mitotic Cells (%) [1]: 36%
Population Normal (%) [1]: 97%
Population Pyknosed Nuclei (%) [1]: 13%
Population Tubulin-Different-Phenotype (%) [1]: 4%
Total Cell Count [1]: 222
Population Apoptotic (%) [2]: 90%
Population Fragmented Nuclei (%) [2]: 11%
Population Healthy Nuclei (%) [2]: 79%
Population Hoechst High Intensity Objects (%) [2]: 1%
Population Membrane Permeable-Phenotype (%) [2]: 7%
Population Mitochondria Different-Phenotype (%) [2]: 2%
Population Mitotic Cells (%) [2]: 9%
Population Normal (%) [2]: 98%
Population Pyknosed Nuclei (%) [2]: 8%
Population Tubulin-Different-Phenotype (%) [2]: 2%
Total Cell Count [2]: 129
Population Apoptotic (%) [3]: 61%
Population Fragmented Nuclei (%) [3]: 30%
Population Healthy Nuclei (%) [3]: 52%
Population Hoechst High Intensity Objects (%) [3]: 5%
Population Membrane Permeable-Phenotype (%) [3]: 14%
Population Mitochondria Different-Phenotype (%) [3]: 17%
Population Mitotic Cells (%) [3]: 38%
Population Normal (%) [3]: 94%
Population Pyknosed Nuclei (%) [3]: 16%
Population Tubulin-Different-Phenotype (%) [3]: 8%
Total Cell Count [3]: 215
Population Apoptotic (%) [4]: 80%
Population Fragmented Nuclei (%) [4]: 11%
Population Healthy Nuclei (%) [4]: 81%
Population Hoechst High Intensity Objects (%) [4]: 0%
Population Membrane Permeable-Phenotype (%) [4]: 9%
Population Mitochondria Different-Phenotype (%) [4]: 22%
Population Mitotic Cells (%) [4]: 20%
Population Normal (%) [4]: 99%
Population Pyknosed Nuclei (%) [4]: 7%
Population Tubulin-Different-Phenotype (%) [4]: 9%
Total Cell Count [4]: 137
Population Apoptotic (%) [5]: 88%
Population Fragmented Nuclei (%) [5]: 14%
Population Healthy Nuclei (%) [5]: 75%
Population Hoechst High Intensity Objects (%) [5]: 0%
Population Membrane Permeable-Phenotype (%) [5]: 5%
Population Mitochondria Different-Phenotype (%) [5]: 3%
Population Mitotic Cells (%) [5]: 11%
Population Normal (%) [5]: 100%
Population Pyknosed Nuclei (%) [5]: 10%
Population Tubulin-Different-Phenotype (%) [5]: 4%
Total Cell Count [5]: 255
Population Apoptotic (%) [6]: 93%
Population Fragmented Nuclei (%) [6]: 15%
Population Healthy Nuclei (%) [6]: 73%
Population Hoechst High Intensity Objects (%) [6]: 1%
Population Membrane Permeable-Phenotype (%) [6]: 3%
Population Mitochondria Different-Phenotype (%) [6]: 5%
Population Mitotic Cells (%) [6]: 6%
Population Normal (%) [6]: 98%
Population Tubulin-Different-Phenotype (%) [6]: 0%
Total Cell Count [6]: 155
Population Apoptotic (%) [7]: 82%
Population Fragmented Nuclei (%) [7]: 26%
Population Healthy Nuclei (%) [7]: 56%
Population Hoechst High Intensity Objects (%) [7]: 3%
Population Membrane Permeable-Phenotype (%) [7]: 10%
Population Mitochondria Different-Phenotype (%) [7]: 17%
Population Mitotic Cells (%) [7]: 17%
Population Normal (%) [7]: 96%
Population Pyknosed Nuclei (%) [7]: 17%
Population Tubulin-Different-Phenotype (%) [7]: 4%
Total Cell Count [7]: 230
Population Apoptotic (%) [8]: 92%
Population Fragmented Nuclei (%) [8]: 14%
Population Healthy Nuclei (%) [8]: 77%
Population Hoechst High Intensity Objects (%) [8]: 2%
Population Membrane Permeable-Phenotype (%) [8]: 12%
Population Mitochondria Different-Phenotype (%) [8]: 11%
Population Mitotic Cells (%) [8]: 7%
Population Normal (%) [8]: 97%
Population Pyknosed Nuclei (%) [8]: 8%
Population Tubulin-Different-Phenotype (%) [8]: 6%
Total Cell Count [8]: 172
Population Apoptotic (%) [9]: 88%
Population Fragmented Nuclei (%) [9]: 14%
Population Healthy Nuclei (%) [9]: 73%
Population Hoechst High Intensity Objects (%) [9]: 0%
Population Membrane Permeable-Phenotype (%) [9]: 6%
Population Mitochondria Different-Phenotype (%) [9]: 4%
Population Mitotic Cells (%) [9]: 11%
Population Normal (%) [9]: 99%
Population Pyknosed Nuclei (%) [9]: 12%
Population Tubulin-Different-Phenotype (%) [9]: 3%
Total Cell Count [9]: 377
Population Apoptotic (%) [10]: 80%
Population Fragmented Nuclei (%) [10]: 20%
Population Healthy Nuclei (%) [10]: 69%
Population Hoechst High Intensity Objects (%) [10]: 2%
Population Membrane Permeable-Phenotype (%) [10]: 5%
Population Mitochondria Different-Phenotype (%) [10]: 3%
Population Mitotic Cells (%) [10]: 20%
Population Normal (%) [10]: 97%
Population Pyknosed Nuclei (%) [10]: 10%
Population Tubulin-Different-Phenotype (%) [10]: 2%
Total Cell Count [10]: 202
Population Apoptotic (%) [11]: 82%
Population Fragmented Nuclei (%) [11]: 23%
Population Healthy Nuclei (%) [11]: 63%
Population Hoechst High Intensity Objects (%) [11]: 4%
Population Membrane Permeable-Phenotype (%) [11]: 12%
Population Mitochondria Different-Phenotype (%) [11]: 12%
Population Mitotic Cells (%) [11]: 17%
Population Normal (%) [11]: 95%
Population Pyknosed Nuclei (%) [11]: 13%
Population Tubulin-Different-Phenotype (%) [11]: 6%
Total Cell Count [11]: 306
Population Apoptotic (%) [12]: 77%
Population Fragmented Nuclei (%) [12]: 15%
Population Healthy Nuclei (%) [12]: 73%
Population Hoechst High Intensity Objects (%) [12]: 0%
Population Membrane Permeable-Phenotype (%) [12]: 7%
Population Mitochondria Different-Phenotype (%) [12]: 4%
Population Mitotic Cells (%) [12]: 22%
Population Normal (%) [12]: 99%
Population Pyknosed Nuclei (%) [12]: 11%
Population Tubulin-Different-Phenotype (%) [12]: 3%
Total Cell Count [12]: 246
